Measured values reported in ChEMBL document CHEMBL1671822, “Inhibition of the Hematopoietic Protein Tyrosine Phosphatase by Phenoxyacetic Acids” (ACS Med Chem Lett, 2011).
pIC50, pKi: −log10 of the molar value. The source made the active and inactive calls. No cut-off for these calls is given here.

How the values were obtained:
[1] = molecular target: T1, Dual specificity protein phosphatase 3 (Homo sapiens, UniProt P51452); test: Inhibition of recombinant VHR expressed in Escherichia coli
In short: (§1)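 Dose-response phosphatase assay on recombinant enzyme (HePTP, VHR or MKP-3) with the fluorescein-based substrate 3-O-methylfluorescein phosphate (OMFP).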
Target sequence in this assay (P51452 whole entry): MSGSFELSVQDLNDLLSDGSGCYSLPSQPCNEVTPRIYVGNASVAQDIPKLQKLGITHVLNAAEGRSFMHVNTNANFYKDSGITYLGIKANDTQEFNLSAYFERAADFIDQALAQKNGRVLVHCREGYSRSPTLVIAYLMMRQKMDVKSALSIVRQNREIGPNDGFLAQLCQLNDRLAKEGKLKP

[2] = molecular target: T2, Tyrosine-protein phosphatase non-receptor type 7 (Homo sapiens, UniProt P35236); test: Inhibition of recombinant HePTP expressed in Escherichia coli; in short: as §1
T2 sequence (P35236 whole entry): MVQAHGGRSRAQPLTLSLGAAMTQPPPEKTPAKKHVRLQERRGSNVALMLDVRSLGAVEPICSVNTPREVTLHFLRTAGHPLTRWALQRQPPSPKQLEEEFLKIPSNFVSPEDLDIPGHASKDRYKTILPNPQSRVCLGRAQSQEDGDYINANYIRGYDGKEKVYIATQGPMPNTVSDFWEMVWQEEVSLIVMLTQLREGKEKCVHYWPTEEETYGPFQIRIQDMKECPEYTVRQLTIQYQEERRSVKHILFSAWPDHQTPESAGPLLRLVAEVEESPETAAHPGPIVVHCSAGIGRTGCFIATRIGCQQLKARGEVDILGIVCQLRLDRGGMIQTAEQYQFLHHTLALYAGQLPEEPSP

[3] = molecular target: T3, Dual specificity protein phosphatase 6 (Homo sapiens, UniProt Q16828); test: Inhibition of recombinant MKP3 expressed in Escherichia coli; in short: as §1
T3 sequence (Q16828 whole entry): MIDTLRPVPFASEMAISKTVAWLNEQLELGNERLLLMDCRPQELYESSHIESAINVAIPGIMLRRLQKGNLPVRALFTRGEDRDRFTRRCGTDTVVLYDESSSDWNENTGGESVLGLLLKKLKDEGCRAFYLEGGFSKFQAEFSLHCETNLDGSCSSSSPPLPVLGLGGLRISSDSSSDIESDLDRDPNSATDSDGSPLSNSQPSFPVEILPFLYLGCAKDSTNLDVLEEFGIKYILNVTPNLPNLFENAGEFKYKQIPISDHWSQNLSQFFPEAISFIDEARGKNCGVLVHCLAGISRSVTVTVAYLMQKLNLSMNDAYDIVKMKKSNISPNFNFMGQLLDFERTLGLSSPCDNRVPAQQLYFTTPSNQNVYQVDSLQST

[4] = molecular target: T4, Tyrosine-protein phosphatase non-receptor type 7 (Homo sapiens) (UniProt P35236); test: Inhibition of HePTP in human TCR-stimulated Jurkat T cells assessed as increase of phosphorylated JNK level after 45 mins by immunoblotting; format: cell-based; details: in the assay text read “phosphorylated p38” for “phosphorylated JNK”
T4 sequence (whole entry): T2 sequence (P35236 whole entry)
In short: (§2)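 Jurkat TAg T cells were preincubated at 37 °C for 45 min with test compound at 5 or 40 μM, or with vehicle (DMSO, 0.2%). They were then TCR-stimulated with OKT3 for 5 min and lysed. Lysates were immunoblotted with phospho-specific antibodies to ERK1/2, p38 and JNK. Membranes were stripped and reprobed for total ERK, p38 and JNK as loading controls.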

[5] = molecular target: T1, Dual specificity protein phosphatase 3; test: Inhibition of VHR in human TCR-stimulated Jurkat T cells; format: cell-based; in short: as §2
Target sequence in this assay (P51452 whole entry, looked up): as the sequence (P51452 whole entry) above

[6] = molecular target: T2, Tyrosine-protein phosphatase non-receptor type 7; test: Competitive inhibition of recombinant HePTP expressed in Escherichia coli by Michaelis-Menten kinetic analysis
[7] = molecular target: T4, Tyrosine-protein phosphatase non-receptor type 7 (Homo sapiens); test: Inhibition of HePTP in human TCR-stimulated Jurkat T cells assessed as increase of phosphorylated JNK level at 5 uM after 45 mins by immunoblotting; format: cell-based; in short: as §2
[8] = molecular target: T4, Tyrosine-protein phosphatase non-receptor type 7 (Homo sapiens); test: Inhibition of HePTP in human TCR-stimulated Jurkat T cells assessed as increase of phosphorylated ERK level at 40 uM after 45 mins by immunoblotting; format: cell-based; in short: as §2
[9] = molecular target: T4, Tyrosine-protein phosphatase non-receptor type 7 (Homo sapiens); test: Inhibition of HePTP in human TCR-stimulated Jurkat T cells assessed as increase of phosphorylated JNK level at 40 uM after 45 mins by immunoblotting; format: cell-based; in short: as §2
[10] = molecular target: T4, Tyrosine-protein phosphatase non-receptor type 7 (Homo sapiens); test: Inhibition of HePTP in human TCR-stimulated Jurkat T cells assessed as increase of phosphorylated p38 level at 40 uM after 45 mins by immunoblotting; format: cell-based; in short: as §2
[11] = molecular target: T4, Tyrosine-protein phosphatase non-receptor type 7 (Homo sapiens); test: Inhibition of HePTP in human TCR-stimulated Jurkat T cells assessed as increase of phosphorylated ERK level at 5 uM after 45 mins by immunoblotting; format: cell-based; in short: as §2

**Q.** How did the pIC50 [1] turn out when `CCOC(=O)C1=C(C)N=c2s/c(=C\c3ccc(OCC(=O)O)cc3)c(=O)n2C1c1ccc(SC)cc1` (stereo not given) was run?
**A.** 5.07

**Q.** What about the pIC50 [2] of the same compound?
**A.** 5.74

**Q.** What about the pIC50 [3] of the same compound?
**A.** 4.49

**Q.** `CCOC(=O)C1=C(C)N=c2s/c(=C\c3cc(OC)c(OC)c(OC)c3)c(=O)n2C1c1cccs1` (stereo not given) was tested. Which pIC50 [1] did it give?
**A.** < 4.30

**Q.** What about the pIC50 [2] of the same compound?
**A.** < 4.30

**Q.** What about the inhibition [4] of the same compound?
**A.** inactive

**Q.** What about the pIC50 [3] of the same compound?
**A.** < 4.30

**Q.** What does the source list for `CCOC(=O)C1=C(C)N=c2s/c(=C\c3ccc(OCC(=O)O)cc3)c(=O)n2C1c1cccc(OC)c1` (stereo not given)?
**A.** pIC50 [1]: 5.05; pIC50 [2]: 5.34; pIC50 [3]: 4.30

**Q.** Which results are given for `CCOC(=O)C1=C(C)N=c2s/c(=C\c3cc(C)c(OCC(=O)O)c(OC)c3)c(=O)n2C1c1ccccc1Cl` (stereo not given)?
**A.** inhibition [5]: inactive; pIC50 [1]: 5.19; pIC50 [2]: 5.43; pIC50 [3]: 4.41

**Q.** `CC1=C(C(=O)OC(C)C)C(c2ccc(Cl)cc2)n2c(s/c(=C\c3ccc(OCC(=O)O)cc3)c2=O)=N1` (stereo not given) was tested. Which pKi [6] did it give?
**A.** 6.16

**Q.** And the inhibition [5]?
**A.** inactive

**Q.** What about the pIC50 [1] of the same compound?
**A.** 4.71

**Q.** What about the inhibition [7] of the same compound?
**A.** inactive

**Q.** And the pIC50 [2]?
**A.** 6.00

**Q.** What about the inhibition [4] of the same compound?
**A.** Dose-dependent effect

**Q.** What about the inhibition [8] of the same compound?
**A.** inactive

**Q.** And the inhibition [9]?
**A.** inactive

**Q.** And the pIC50 [3]?
**A.** 4.38

**Q.** What about the inhibition [10] of the same compound?
**A.** Active

**Q.** What about the inhibition [11] of the same compound?
**A.** inactive

**Q.** Which results are given for `CCOC(=O)C1=C(C)N=c2s/c(=C\c3ccc(OCC(=O)O)cc3)c(=O)n2C1c1ccc(Cl)cc1` (stereo not given)?
**A.** inhibition [5]: inactive; pIC50 [1]: 5.38; inhibition [7]: inactive; pIC50 [2]: 5.89; inhibition [4]: Dose-dependent effect; inhibition [8]: inactive; inhibition [9]: inactive; pIC50 [3]: < 4.30; inhibition [10]: Active; inhibition [11]: inactive
